According to ChEMBL document CHEMBL1123215, “Arginine-vasopressin analogues with high antidiuretic/vasopressor selectivity. Synthesis, biological activity, and receptor binding affinity of arginine-vasopressin analogues with substitutions in positions 1, 2, 4, 7, and 8” (J Med Chem, 1986):
Positions of bridges follow the written chain, without caps; N, C: chain ends. Non-standard residues stand in square brackets, D forms with d. Residues, ends and D or L forms follow the SMILES beside them. NMeA = CN[C@@H](C)C(=O)O; Mpa = O=C(O)CCS; Sar = CNCC(=O)O

Experiments:
[1] = tested on: Rattus norvegicus; experiment: Compound was tested for the antidiuretic activity against hydrated anaesthetized rats, after intravenous injection.; assay type: functional, Urine
In short: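 Hydrated, anaesthetized rats given intravenous injection; effect measured as change in urine conductivity, with arginine-vasopressin as standard.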

[2] = tested on: Rattus norvegicus; experiment: Compound was tested for the vasopressor activity against phenoxybenzamine treated rats, after intravenous injection.; assay type: functional
In short: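 Pressor response measured in rats pretreated with phenoxybenzamine.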

[3] = Ratio of antidiuretic potency vs vasopressor potency; assay type: functional, Urine
In short: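 Antidiuretic potency from urine conductivity change in hydrated anaesthetized rats after i.v. injection, vasopressor potency in phenoxybenzamine-treated rats, arginine-vasopressin as standard; ratio of the two potencies.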

[4] = target: Vasopressin V2 receptor (Bos taurus, UniProt P48044); experiment: Binding affinity against plasma membrane from bovine kidney inner medulla; assay type: tissue-based
In short: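 Competition binding with [3H]AVP to plasma membranes, 30 min incubation; for rat liver membranes the standard medium included bacitracin (1 mg/mL). Apparent KD and slope factor b from weighted nonlinear least-squares fit of displacement curves to logistic curves; [3H]AVP parameters from direct binding. Mean ±SE of two experiments.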

[5] = target: Vasopressin V1 receptor (Rattus norvegicus, UniProt P48974+P30560); experiment: Binding affinity against plasma membrane from rat liver
In short: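 Rat liver plasma membranes, competition against [3H]AVP, 30 min incubation, bacitracin (1 mg/mL) in standard medium. Apparent KD and slope factor b from weighted nonlinear least-squares logistic fit of displacement curves; mean ±SE of two experiments.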

Vasopressin V2 receptor, sequence (P48044 whole entry): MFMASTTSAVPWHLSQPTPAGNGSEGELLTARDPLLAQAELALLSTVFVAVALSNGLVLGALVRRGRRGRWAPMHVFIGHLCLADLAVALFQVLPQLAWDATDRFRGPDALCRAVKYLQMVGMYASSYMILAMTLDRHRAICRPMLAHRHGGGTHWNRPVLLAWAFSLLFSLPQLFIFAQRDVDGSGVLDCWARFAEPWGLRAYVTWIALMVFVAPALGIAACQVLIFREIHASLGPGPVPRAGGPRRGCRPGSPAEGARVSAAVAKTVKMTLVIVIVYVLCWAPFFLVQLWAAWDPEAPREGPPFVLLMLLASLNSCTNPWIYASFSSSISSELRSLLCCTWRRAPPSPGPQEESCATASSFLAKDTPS

## C[C@@H](C(=O)N[C@@H](CCCN=C(N)N)C(=O)NCC(N)=O)N(C)C(=O)[C@@H]1CSSC[C@H](N)C(=O)N[C@@H](Cc2ccc(O)cc2)C(=O)N[C@@H](Cc2ccccc2)C(=O)N[C@@H](CCC(N)=O)C(=O)N[C@@H](CC(N)=O)C(=O)N1
[1]
  Potency: 343 IU mg-1
[2]
  Potency: 10.6 IU mg-1
[3]
  Ratio: 32

## CC(C)[C@H]1NC(=O)[C@H](Cc2ccccc2)NC(=O)[C@@H](Cc2ccc(O)cc2)NC(=O)CCSSC[C@@H](C(=O)N(C)[C@@H](C)C(=O)N[C@@H](CCCN=C(N)N)C(=O)NCC(N)=O)NC(=O)[C@H](CC(N)=O)NC1=O
[1]
  Potency: 103 IU mg-1
[2]
  Potency: 0.69 IU mg-1
[4]
  Kd: 9.4 nM
[5]
  Kd: 53 nM
[3]
  Ratio: 150

## CN(CC(=O)N[C@H](CCCN=C(N)N)C(=O)NCC(N)=O)C(=O)[C@@H]1CSSC[C@H](N)C(=O)N[C@@H](Cc2ccc(O)cc2)C(=O)N[C@@H](Cc2ccccc2)C(=O)N[C@@H](CCC(N)=O)C(=O)N[C@@H](CC(N)=O)C(=O)N1 [listing 1 of 2 here]
[4]
  Kd: 10 nM
[5]
  Kd: 420 nM

## CN(CC(=O)N[C@H](CCCN=C(N)N)C(=O)NCC(N)=O)C(=O)[C@@H]1CSSC[C@H](N)C(=O)N[C@@H](Cc2ccc(O)cc2)C(=O)N[C@@H](Cc2ccccc2)C(=O)N[C@@H](CCC(N)=O)C(=O)N[C@@H](CC(N)=O)C(=O)N1 [listing 2 of 2 here]
[1]
  Potency: 56 IU mg-1
[2]
  Potency: 0.04 IU mg-1
[3]
  Ratio: 1400

## C[C@@H](C(=O)N[C@H](CCCN=C(N)N)C(=O)NCC(N)=O)N(C)C(=O)[C@@H]1CSSC[C@H](N)C(=O)N[C@@H](Cc2ccc(O)cc2)C(=O)N[C@@H](Cc2ccccc2)C(=O)N[C@@H](CCC(N)=O)C(=O)N[C@@H](CC(N)=O)C(=O)N1 [listing 1 of 2 here]
[4]
  Kd: 21 nM
[5]
  Kd: 280 nM

## C[C@@H](C(=O)N[C@H](CCCN=C(N)N)C(=O)NCC(N)=O)N(C)C(=O)[C@@H]1CSSC[C@H](N)C(=O)N[C@@H](Cc2ccc(O)cc2)C(=O)N[C@@H](Cc2ccccc2)C(=O)N[C@@H](CCC(N)=O)C(=O)N[C@@H](CC(N)=O)C(=O)N1 [listing 2 of 2 here]
[1]
  Potency: 69 IU mg-1
[2]
  Potency: 0.11 IU mg-1
[3]
  Ratio: 630

## CN(CC(=O)N[C@@H](CCCN=C(N)N)C(=O)NCC(N)=O)C(=O)[C@@H]1CSSC[C@H](N)C(=O)N[C@@H](Cc2ccc(O)cc2)C(=O)N[C@@H](Cc2ccccc2)C(=O)N[C@@H](CCC(N)=O)C(=O)N[C@@H](CC(N)=O)C(=O)N1
[1]
  Potency: 188 IU mg-1
[2]
  Potency: 3.6 IU mg-1
[3]
  Ratio: 52

## C[C@@H](C(=O)N[C@H](CCCN=C(N)N)C(=O)NCC(N)=O)N(C)C(=O)[C@@H]1CSSCCC(=O)N[C@@H](Cc2ccc(O)cc2)C(=O)N[C@@H](Cc2ccccc2)C(=O)N[C@@H](CCC(N)=O)C(=O)N[C@@H](CC(N)=O)C(=O)N1 [listing 1 of 2 here]
[4]
  Kd: 51 nM
[5]
  Kd: 290 nM

## C[C@@H](C(=O)N[C@H](CCCN=C(N)N)C(=O)NCC(N)=O)N(C)C(=O)[C@@H]1CSSCCC(=O)N[C@@H](Cc2ccc(O)cc2)C(=O)N[C@@H](Cc2ccccc2)C(=O)N[C@@H](CCC(N)=O)C(=O)N[C@@H](CC(N)=O)C(=O)N1 [listing 2 of 2 here]
[1]
  Potency: 368.5 IU mg-1
[2]
  Potency: 0.07 IU mg-1
[3]
  Ratio: 5260

## CN(CC(=O)N[C@H](CCCN=C(N)N)C(=O)NCC(N)=O)C(=O)[C@@H]1CSSCCC(=O)N[C@@H](Cc2ccc(O)cc2)C(=O)N[C@@H](Cc2ccccc2)C(=O)N[C@@H](CCC(N)=O)C(=O)N[C@@H](CC(N)=O)C(=O)N1 [listing 1 of 2 here]
[4]
  Kd: 8.7 nM
[5]
  Kd: 160 nM

## CN(CC(=O)N[C@H](CCCN=C(N)N)C(=O)NCC(N)=O)C(=O)[C@@H]1CSSCCC(=O)N[C@@H](Cc2ccc(O)cc2)C(=O)N[C@@H](Cc2ccccc2)C(=O)N[C@@H](CCC(N)=O)C(=O)N[C@@H](CC(N)=O)C(=O)N1 [listing 2 of 2 here]
[1]
  Potency: 214.5 IU mg-1
[2]
  Potency: 0.01 IU mg-1
[3]
  Ratio: 2145

## C[C@@H](C(=O)N[C@@H](CCCN=C(N)N)C(=O)NCC(N)=O)N(C)C(=O)[C@@H]1CSSC[C@H](N)C(=O)N[C@@H](Cc2ccccc2)C(=O)N[C@@H](Cc2ccccc2)C(=O)N[C@@H](CCC(N)=O)C(=O)N[C@@H](CC(N)=O)C(=O)N1 (H-CFFQNC[NMeA]RG-NH2; disulfide 1-6) [listing 1 of 2 here]
[4]
  Kd: 110 nM
[5]
  Kd: 110 nM

## C[C@@H](C(=O)N[C@@H](CCCN=C(N)N)C(=O)NCC(N)=O)N(C)C(=O)[C@@H]1CSSC[C@H](N)C(=O)N[C@@H](Cc2ccccc2)C(=O)N[C@@H](Cc2ccccc2)C(=O)N[C@@H](CCC(N)=O)C(=O)N[C@@H](CC(N)=O)C(=O)N1 (H-CFFQNC[NMeA]RG-NH2; disulfide 1-6) [listing 2 of 2 here]
[1]
  Potency: 14.5 IU mg-1
[2]
  Potency: 0.57 IU mg-1
[3]
  Ratio: 25

## CN(CC(=O)N[C@@H](CCCNC(=N)N)C(=O)NCC(N)=O)C(=O)[C@@H]1CSSC[C@H](N)C(=O)N[C@@H](Cc2ccccc2)C(=O)N[C@@H](Cc2ccccc2)C(=O)N[C@@H](CCC(N)=O)C(=O)N[C@@H](CC(N)=O)C(=O)N1 (H-CFFQNC[Sar]RG-NH2; disulfide 1-6)
[4]
  Kd: 44 nM
[5]
  Kd: 170 nM

## CN(CC(=O)N[C@@H](CCCN=C(N)N)C(=O)NCC(N)=O)C(=O)[C@@H]1CSSC[C@H](N)C(=O)N[C@@H](Cc2ccccc2)C(=O)N[C@@H](Cc2ccccc2)C(=O)N[C@@H](CCC(N)=O)C(=O)N[C@@H](CC(N)=O)C(=O)N1 (H-CFFQNC[Sar]RG-NH2; disulfide 1-6)
[1]
  Potency: 39.6 IU mg-1
[2]
  Potency: 0.17 IU mg-1
[3]
  Ratio: 230

## CC(C)[C@@H]1NC(=O)[C@H](Cc2ccccc2)NC(=O)[C@H](Cc2ccc(O)cc2)NC(=O)[C@@H](N)CSSC[C@@H](C(=O)N(C)[C@@H](C)C(=O)N[C@@H](CCCNC(=N)N)C(=O)NCC(N)=O)NC(=O)[C@H](CC(N)=O)NC1=O (H-CYFVNC[NMeA]RG-NH2; disulfide 1-6)
[4]
  Kd: 33 nM
[5]
  Kd: 310 nM

## CC(C)[C@@H]1NC(=O)[C@H](Cc2ccccc2)NC(=O)[C@H](Cc2ccc(O)cc2)NC(=O)[C@@H](N)CSSC[C@@H](C(=O)N(C)CC(=O)N[C@@H](CCCNC(=N)N)C(=O)NCC(N)=O)NC(=O)[C@H](CC(N)=O)NC1=O (H-CYFVNC[Sar]RG-NH2; disulfide 1-6)
[4]
  Kd: 9.4 nM
[5]
  Kd: 110 nM

## CC(C)[C@@H]1NC(=O)[C@H](Cc2ccccc2)NC(=O)[C@H](Cc2ccc(O)cc2)NC(=O)[C@@H](N)CSSC[C@@H](C(=O)N(C)CC(=O)N[C@@H](CCCN=C(N)N)C(=O)NCC(N)=O)NC(=O)[C@H](CC(N)=O)NC1=O (H-CYFVNC[Sar]RG-NH2; disulfide 1-6)
[1]
  Potency: 270 IU mg-1
[2]
  Potency: 34.7 IU mg-1
[3]
  Ratio: 8

## CC(C)[C@@H]1NC(=O)[C@H](Cc2ccccc2)NC(=O)[C@H](Cc2ccc(O)cc2)NC(=O)CCSSC[C@@H](C(=O)N(C)CC(=O)N[C@@H](CCCN=C(N)N)C(=O)NCC(N)=O)NC(=O)[C@H](CC(N)=O)NC1=O ([Mpa]YFVNC[Sar]RG-NH2; disulfide 1-6) [listing 1 of 2 here]
[4]
  Kd: 1.4 nM
[5]
  Kd: 27 nM

## CC(C)[C@@H]1NC(=O)[C@H](Cc2ccccc2)NC(=O)[C@H](Cc2ccc(O)cc2)NC(=O)CCSSC[C@@H](C(=O)N(C)CC(=O)N[C@@H](CCCN=C(N)N)C(=O)NCC(N)=O)NC(=O)[C@H](CC(N)=O)NC1=O ([Mpa]YFVNC[Sar]RG-NH2; disulfide 1-6) [listing 2 of 2 here]
[1]
  Potency: 552 IU mg-1
[2]
  Potency: 0.4 IU mg-1
[3]
  Ratio: 1380

## N=C(N)NCCC[C@H](NC(=O)[C@@H]1CCCN1C(=O)[C@@H]1CSSC[C@H](N)C(=O)N[C@@H](Cc2ccc(O)cc2)C(=O)N[C@@H](Cc2ccccc2)C(=O)N[C@@H](CCC(N)=O)C(=O)N[C@@H](CC(N)=O)C(=O)N1)C(=O)NCC(N)=O [VASOPRESSIN]
[1]
  Potency: 323 IU mg-1
